From ChEMBL document CHEMBL5046298, “SAR of Novel 3-Arylisoquinolinones: meta-Substitution on the Aryl Ring Dramatically Enhances Antiproliferative Activity through Binding to Microtubules” (J Med Chem, 2022)
Active and inactive are the calls of the source. The calls are words filed in the database; no cut-off is given here.

What was measured:
Tubulin (Homo sapiens) [1] = molecular target: T1, Tubulin (Homo sapiens) (UniProt P68371+Q9H4B7+P0DPH7+P68366+Q13509+Q71U36+P04350+Q3ZCM7+P07437+P68363+Q9BQE3+Q6PEY2+Q13885+Q9BVA1+Q9BUF5); test: Inhibition of tubulin (unknown origin) polymerization assessed as reduction in microtubule formation by measuring reduction in absorbance at 10 uM measured every minute for 1 hr in presence of GTP by microplate reader analysis; type: protein-complex assay
In short: (§1)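 Cell-free turbidity assay: purified bovine tubulin diluted to 60 μM in polymerization buffer with 1 mM GTP, mixed on ice with DMSO or test agent (final 5, 10, 20 μM). […] A350 read every 1 min for 60 min at 37 °C; ΔA calculated relative to time zero.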

[2] = molecular target: T2, Ribosyldihydronicotinamide dehydrogenase [quinone] (Homo sapiens) (UniProt P16083); test: Inhibition of human recombinant NQO2 at upto 100 uM; conditions: dose microM <=100
T2 sequence (whole entry): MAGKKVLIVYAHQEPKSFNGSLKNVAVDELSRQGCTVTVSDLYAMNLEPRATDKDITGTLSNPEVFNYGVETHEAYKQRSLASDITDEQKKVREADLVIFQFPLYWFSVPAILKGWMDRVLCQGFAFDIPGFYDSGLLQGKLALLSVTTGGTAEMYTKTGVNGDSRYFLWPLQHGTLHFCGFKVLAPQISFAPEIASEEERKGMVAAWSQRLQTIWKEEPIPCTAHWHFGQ

HUVEC [3] = test: Disruption of preestablished capillary like tubes in HUVEC cells at 25 uM incubated for 16 hrs by matrigel based bright field microscopic analysis; type: functional, cell-based; conditions: Homo sapiens
HUVEC [4] = test: Antivascular activity against HUVEC cells assessed as inhibition of capillary like tube formation at 25 uM incubated for 16 hrs by matrigel based bright field microscopic analysis; type: functional, cell-based; conditions: Homo sapiens
In short: (§2)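 Tube formation: HUVECs (25×10^3 per well) plated onto gelled Matrigel together with DMSO or test agent (0.5, 1, 2 μM or 25 μM). After 16 h, tube networks were examined by bright-field microscopy at 4×. Three independent experiments.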

SNU-423 [5] = test: Induction of apoptosis in human SNU-423 cells assessed as viable cells at 0.5 uM incubated for 24 hrs by Annexin V-APC/PI staining based flow cytometry (reference value: 92.7 %); type: functional; conditions: read-out: Activity
HUVEC [6] = test: Disruption of preestablished capillary like tubes in HUVEC cells incubated for 16 hrs by matrigel based bright field microscopic analysis; type: functional, cell-based; conditions: Homo sapiens, dose 0.5-10 µM
Tubulin (Homo sapiens) [7] = molecular target: T1, Tubulin (Homo sapiens); test: Inhibition of tubulin (unknown origin) polymerization assessed as reduction in microtubule formation by measuring reduction in absorbance measured every minute for 1 hr in presence of GTP by microplate reader analysis; type: protein-complex assay; conditions: dose 5-20 µM; in short: as §1
HepG2 [8] = test: Cytotoxicity against human HepG2 cells assessed as inhibition of colony formation at 0.5 to 1 uM incubated for 14 days by methylene blue staining based clonogenic assay; type: functional, cell-based; conditions: dose 0.5-1 µM, time 14.0 day
In short: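 Clonogenic survival: HepG2 seeded as single cells at 1000/well and left 10-12 h to adhere. Treated with DMSO or a concentration range for 14 days, with compound added once. Colonies fixed in 70% ethanol, stained with 0.5% methylene blue, and colonies of ≥50 cells counted. Surviving fraction = treated CFE/control CFE. Three independent experiments.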

HUVEC [9] = test: Disruption of preestablished capillary like tubes in HUVEC cells assessed as decrease in tube junctions at 1 to 2 uM incubated for 16 hrs by matrigel based bright field microscopic analysis; type: functional, cell-based; conditions: Homo sapiens, dose 1-2 µM
HUVEC [10] = test: Cytotoxicity against HUVEC cells assessed as reduction in cell proliferation at upto 10 uM incubated for 24 hrs by Sulforhodamine B assay; type: toxicity, cell-based; conditions: human
In short: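 HUVECs plated without Matrigel at 4000 cells/well, allowed to attach overnight, then exposed to a concentration range for 24 h. Growth read by SRB: TCA fixation, 0.4% SRB dye, OD at 510 nm, expressed as % of DMSO control. Mean ± SEM of three independent experiments.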

HepG2 [11] = test: Induction of cell cycle arrest in human HepG2 cells assessed as decrease in cell proportion at G0/G1 phase at 25 uM measured after 24 hrs by PI staining based flow cytometry; type: functional
HepG2 [12] = test: Induction of reversible mitotic arrest in human HepG2 cells assessed as restoration of cell population in G2/M phase at 2 to 5 uM treated for 24 hrs followed by replacement with fresh medium without compound and further incubated for 24 hrs by PI staining based flow cytometry; type: functional; conditions: dose 2-5 µM
In short: (§3)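 HepG2 cells (5×10^5 per dish) treated 24 h, then medium replaced with compound-free medium for a further 24 h. Cells then ethanol-fixed and stained with PI/RNase A for 30 min at 37 °C. 10 000 cells analyzed by flow cytometry; phase percentages by Watson model. Compared with control by one-way ANOVA/Dunnett's.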

SNU-423 [13] = test: Induction of apoptosis in human SNU-423 cells assessed as early apoptotic cells at 1 uM incubated for 24 hrs by Annexin V-APC/PI staining based flow cytometry (reference value: 0.94 %); type: functional
HUVEC [14] = test: Disruption of preestablished capillary like tubes in HUVEC cells assessed as formation of short distorted tubes at 1 to 2 uM incubated for 16 hrs by matrigel based bright field microscopic analysis; type: functional, cell-based; conditions: Homo sapiens, dose 1-2 µM
SNU-423 [15] = test: Induction of apoptosis in human SNU-423 cells assessed as necrotic cells at 1 uM incubated for 24 hrs by Annexin V-APC/PI staining based flow cytometry (reference value: 5.74 %); type: functional
HepG2 [16] = test: Induction of reversible mitotic arrest in human HepG2 cells assessed as restoration of cell population in G0/G1 phase at 2 to 5 uM treated for 24 hrs followed by replacement with fresh medium without compound and further incubated for 24 hrs by PI staining based flow cytometry; type: functional; conditions: dose 2-5 µM; in short: as §3
HUVEC [17] = test: Disruption of preestablished capillary like tubes in HUVEC cells assessed as rounded and retracted cells at 0.5 to 1 uM incubated for 16 hrs by matrigel based inverted microscopy; conditions: Homo sapiens, dose 0.5-1 µM
Tubulin (Homo sapiens) [18] = molecular target: T1, Tubulin (Homo sapiens); test: Induction of microtubule disruption in HUVEC cells assessed as shortened microtubules with outer blebbing filled with tubulin at 0.5 to 1 uM incubated for 24 hrs by immunofluorescence based inverted microscopy; type: cell-based; conditions: dose 0.5-1 µM
In short: (§4)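 HUVECs (2×10^4) adhered overnight on glass slides, no Matrigel. Treated 24 h with 0.5 or 1 μM; colchicine 0.1 μM as positive control. Fixed in 10% formalin, permeabilized with Triton X-100, blocked. Stained with anti-α-tubulin plus Cy5 secondary, phalloidin-Atto 488 for F-actin, and DAPI. Imaged by inverted fluorescence microscopy at 63×. Three independent experiments.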

[19] = Antiproliferative activity against human THLE-3 cells assessed as inhibition of cell proliferation incubated for 24 hrs followed by 72 hrs of compound-free incubation by Sulforhodamine B assay; type: toxicity, cell-based
In short: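 SRB growth assay: cells seeded overnight (HepG2 3000, SNU423 2000, MDA-MB-231 1500, MCF-7 2500, A549 1000, HCT116 1000, THLE-3 4000 cells/well), then exposed to a concentration range for 96 h, or 24 h followed by 72 h drug-free. DMSO ≤0.3%. TCA fixation, 0.4% SRB staining, OD at 510 nm. Growth % = OD test/OD control ×100. IC50 from four-parameter fit; at least three independent experiments.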

HepG2 [20] = test: Induction of cell cycle arrest in human HepG2 cells assessed as increase in sub-G0/G1 cell population at 2 uM measured after 24 hrs by PI staining based flow cytometry; type: functional
SNU-423 [21] = test: Induction of apoptosis in human SNU-423 cells assessed as late apoptotic cells at 0.5 uM incubated for 24 hrs by Annexin V-APC/PI staining based flow cytometry (reference value: 0.83 %); type: functional
SNU-423 [22] = test: Induction of apoptosis in human SNU-423 cells assessed as early apoptotic cells at 0.5 uM incubated for 24 hrs by Annexin V- APC/PI staining based flow cytometry (reference value: 0.94 %); type: functional
HUVEC [23] = test: Induction of actin disruption in HUVEC cells assessed as thicker and brighter actin fibers at 0.5 to 1 uM incubated for 24 hrs by phalloidin-Atto 488 staining based inverted microscopy; type: cell-based; conditions: Homo sapiens, dose 0.5-1 µM; in short: as §4
HepG2 [24] = test: Induction of reversible mitotic arrest in human HepG2 cells assessed as increase in cell population in sub-G0/G1 phase at 2 to 5 uM treated for 24 hrs followed by replacement with fresh medium without compound and further incubated for 24 hrs by PI staining based flow cytometry; type: functional; conditions: dose 2-5 µM; in short: as §3
SNU-423 [25] = test: Induction of apoptosis in human SNU-423 cells assessed as viable cells at 1 uM incubated for 24 hrs by Annexin V-APC/PI staining based flow cytometry (reference value: 92.7 %); type: functional; conditions: read-out: Activity
HepG2 [26] = test: Induction of reversible mitotic arrest in human HepG2 cells assessed as restoration of cell population in S phase at 2 to 5 uM treated for 24 hrs followed by replacement with fresh medium without compound and further incubated for 24 hrs by PI staining based flow cytometry; type: functional; conditions: dose 2-5 µM; in short: as §3
HUVEC [27] = test: Antivascular activity against HUVEC cells assessed as inhibition of capillary like tube formation incubated for 16 hrs by matrigel based bright field microscopic analysis; type: functional, cell-based; conditions: Homo sapiens, dose 2.0 µM; in short: as §2

For `COC(=O)Nc1nc2cc(C(=O)c3cccs3)ccc2[nH]1`, the inhibition (Tubulin (Homo sapiens) [1]) was “Active”.

With `COc1ccc(-c2cc3cc(F)ccc3c(=O)[nH]2)cc1` the inhibition [2] was “inactive”.

For `O=c1[nH]c(-c2ccc(F)cc2)cc2cc(F)ccc12`, the Activity (HUVEC [3]) was “inactive”, the Activity (HUVEC [4]) was “inactive” and the inhibition [2] was “inactive”.

With `CC(=O)O[C@H]1C(=O)[C@@]2(C)[C@H]([C@H](OC(=O)c3ccccc3)[C@]3(O)C[C@H](OC(=O)[C@H](O)[C@@H](NC(=O)c4ccccc4)c4ccccc4)C(C)=C1C3(C)C)[C@]1(OC(C)=O)CO[C@@H]1C[C@@H]2O` the inhibition (Tubulin (Homo sapiens) [1]) was “inactive”.

In the case of `O=c1[nH]c(-c2cccc(F)c2)cc2cc(F)ccc12`, the viability at 0.5 µM (SNU-423 [5]) is reported as 76%, the Activity (HUVEC [6]) is reported as “Dose-Dependent Effect” and the inhibition (Tubulin (Homo sapiens) [7]) is reported as “Active”. The inhibition (HepG2 [8]) was “Active”, the Activity (HUVEC [9]) was “Active” and the Activity (HUVEC [10]) was “Non-Toxic”. The Activity (HepG2 [11]) was “Active”, the Activity (HepG2 [12]) was “Active” and the Activity (SNU-423 [13]) was 15.1%. The Activity (HUVEC [14]) was “Active”, the Activity (SNU-423 [15]) was 12.1% and the Activity (HepG2 [16]) was “Active”. For the same molecule, the Activity (HUVEC [17]) was “Active”, the Activity (Tubulin (Homo sapiens) [18]) was “Active” and the IC50 at 24 h [19] was > 25 µM. The Activity (HepG2 [20]) was “Active”, the Activity (SNU-423 [21]) was 6.47% and the inhibition [2] was “inactive”. The Activity (SNU-423 [22]) was 5.95%, the Activity (HUVEC [23]) was “Active” and the Activity (HepG2 [24]) was “Active”. For the same molecule, the viability at 1 µM (SNU-423 [25]) was 60.4%, the Activity (HepG2 [26]) was “Active” and the Activity (HUVEC [27]) was “Dose-Dependent Effect”.
